Test results taken from ChEMBL document CHEMBL1208778, “Synthesis and anti-cancer activity of chalcone linked imidazolones” (2010).
Active and inactive are the calls of the source. The calls are words filed in the database; no cut-off is given here.

What was measured:
[1] = Growth inhibition of human RPMI8266 cells; type: functional
Summary of the method: (§1)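 Five-dose testing was run within the NCI (Bethesda) in vitro Anticancer Screen Program on a panel of 53 human tumour cell lines from nine cancer types. Growth inhibition is reported as GI50.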

[2] = test system: K562; assay: Growth inhibition of human K562 cells; type: functional; summary of the method: as §1
[3] = test system: A549; assay: Growth inhibition of human A549 cells; type: functional; summary of the method: as §1
[4] = test system: EKVX; assay: Growth inhibition of human EKVX cells; type: functional; summary of the method: as §1
[5] = test system: HOP-62; assay: Growth inhibition of human HOP62 cells; type: functional; summary of the method: as §1
[6] = test system: HOP-92; assay: Growth inhibition of human HOP92 cells; type: functional; summary of the method: as §1
[7] = test system: NCI-H226; assay: Growth inhibition of human NCI-H226 cells; type: functional; summary of the method: as §1
[8] = test system: NCI-H23; assay: Growth inhibition of human NCI-H23 cells; type: functional; summary of the method: as §1
[9] = test system: NCI-H322M; assay: Growth inhibition of human NCI-H322M cells; type: functional; summary of the method: as §1
[10] = test system: NCI-H460; assay: Growth inhibition of human NCI-H460 cells; type: functional; summary of the method: as §1
[11] = test system: NCI-H522; assay: Growth inhibition of human NCI-H522 cells; type: functional; summary of the method: as §1
[12] = test system: COLO 205; assay: Growth inhibition of human COLO205 cells; type: functional; summary of the method: as §1
[13] = test system: HCC 2998; assay: Growth inhibition of human HCC2998 cells; type: functional; summary of the method: as §1
[14] = test system: HCT-116; assay: Growth inhibition of human HCT116 cells; type: functional; summary of the method: as §1
[15] = test system: HCT-15; assay: Growth inhibition of human HCT15 cells; type: functional; summary of the method: as §1
[16] = test system: HT-29; assay: Growth inhibition of human HT-29 cells; type: functional; summary of the method: as §1
[17] = test system: KM12; assay: Growth inhibition of human KM12 cells; type: functional; summary of the method: as §1
[18] = test system: SW-620; assay: Growth inhibition of human SW620 cells; type: functional
Summary of the method: (§2)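 Compounds that passed a preliminary screen were tested at five doses in the NCI (Bethesda) in vitro Anticancer Screen Program against a 53-line human tumour panel spanning leukemia, lung, colon, CNS, melanoma, ovarian, renal, prostate and breast. Growth inhibition is reported as GI50.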

[19] = test system: SF-268; assay: Growth inhibition of human SF268 cells; type: functional; summary of the method: as §1
[20] = test system: SF-295; assay: Growth inhibition of human SF295 cells; type: functional; summary of the method: as §1
[21] = test system: SF-539; assay: Growth inhibition of human SF539 cells; type: functional; summary of the method: as §1
[22] = test system: SNB-19; assay: Growth inhibition of human SNB19 cells; type: functional; summary of the method: as §2
[23] = test system: SNB-75; assay: Growth inhibition of human SNB75 cells; type: functional; summary of the method: as §2
[24] = test system: U-251; assay: Growth inhibition of human U251 cells; type: functional; summary of the method: as §2
[25] = test system: A498; assay: Growth inhibition of human A498 cells; type: functional; summary of the method: as §1
[26] = test system: 786-0; assay: Growth inhibition of human 786-0 cells; type: functional; summary of the method: as §1
[27] = test system: ACHN; assay: Growth inhibition of human ACHN cells; type: functional; summary of the method: as §1
[28] = test system: CAKI-1; assay: Growth inhibition of human Caki1 cells; type: functional; summary of the method: as §1
[29] = test system: RXF 393; assay: Growth inhibition of human RXF393 cells; type: functional; summary of the method: as §1
[30] = test system: SN12C; assay: Growth inhibition of human SN12C cells; type: functional; summary of the method: as §2
[31] = test system: TK-10; assay: Growth inhibition of human TK10 cells; type: functional; summary of the method: as §2
[32] = test system: UO-31; assay: Growth inhibition of human UO31 cells; type: functional; summary of the method: as §2
[33] = test system: PC-3; assay: Growth inhibition of human PC3 cells; type: functional; summary of the method: as §1
[34] = test system: OVCAR-3; assay: Growth inhibition of human OVCAR-3 cells; type: functional; summary of the method: as §1
[35] = test system: OVCAR-4; assay: Growth inhibition of human OVCAR4 cells; type: functional; summary of the method: as §1
[36] = test system: OVCAR-5; assay: Growth inhibition of human OVCAR5 cells; type: functional; summary of the method: as §1
[37] = test system: OVCAR-8; assay: Growth inhibition of human OVCAR8 cells; type: functional; summary of the method: as §1
[38] = test system: NCI/ADR-RES; assay: Growth inhibition of human NCI/ADR-RES cells; type: functional; summary of the method: as §1
[39] = test system: SK-OV-3; assay: Growth inhibition of human SKOV3 cells; type: functional; summary of the method: as §2
[40] = test system: MCF7; assay: Growth inhibition of human MCF7 cells; type: functional; summary of the method: as §1
[41] = test system: MDA-MB-231; assay: Growth inhibition of human MDA-MB-231 cells; type: functional; summary of the method: as §1
[42] = Growth inhibition of human Hs 578T cells; type: functional; summary of the method: as §1
[43] = test system: BT-549; assay: Growth inhibition of human BT549 cells; type: functional; summary of the method: as §1
[44] = test system: T47D; assay: Growth inhibition of human T47D cells; type: functional; summary of the method: as §2
[45] = test system: LOX IMVI; assay: Growth inhibition of human LOXIMVI cells; type: functional; summary of the method: as §1
[46] = test system: Malme-3M; assay: Growth inhibition of human MALME-3M cells; type: functional; summary of the method: as §1
[47] = test system: M14; assay: Growth inhibition of human M14 cells; type: functional; summary of the method: as §1
[48] = test system: MDA-MB-435; assay: Growth inhibition of human MDA-MB-435 cells; type: functional; summary of the method: as §1
[49] = test system: SK-MEL-2; assay: Growth inhibition of human SK-MEL-2 cells; type: functional; summary of the method: as §1
[50] = test system: SK-MEL-28; assay: Growth inhibition of human SK-MEL-28 cells; type: functional; summary of the method: as §1
[51] = test system: SK-MEL-5; assay: Growth inhibition of human SK-MEL-5 cells; type: functional; summary of the method: as §1
[52] = test system: UACC-257; assay: Growth inhibition of human UACC257 cells; type: functional; summary of the method: as §2
[53] = test system: UACC-62; assay: Growth inhibition of human UACC62 cells; type: functional; summary of the method: as §2
[54] = test system: MCF7; assay: Cell cycle arrest in human MCF7 cells assessed as accumulation at G0 phase at 10 uM after 24 hrs by FACS analysis; type: functional
Summary of the method: (§3)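 MCF-7 breast carcinoma cells were exposed to 10 µM test compound for 24 h, with DMSO as the vehicle control. Cell-cycle distribution was read by FACS as the percentage of cells in G0, G1, S and G2/M.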

[55] = test system: MCF7; assay: Cell cycle arrest in human MCF7 cells assessed as accumulation at G1 phase at 10 uM after 24 hrs by FACS analysis; type: functional; summary of the method: as §3
[56] = test system: MCF7; assay: Cell cycle arrest in human MCF7 cells assessed as accumulation at S phase at 10 uM after 24 hrs by FACS analysis; type: functional; summary of the method: as §3
[57] = test system: MCF7; assay: Cell cycle arrest in human MCF7 cells assessed as accumulation at G2/M phase at 10 uM after 24 hrs by FACS analysis; type: functional; summary of the method: as §3
[58] = test system: MCF7; assay: Cell cycle arrest in human MCF7 cells assessed as accumulation at G0 phase at 30 uM after 24 hrs by FACS analysis; type: functional
Summary of the method: (§4)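 MCF-7 cells were treated at 30 µM for 24 h alongside a DMSO control. Fractions in G0, G1, S and G2/M phases were measured by FACS, and values are means of three experiments.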

[59] = test system: MCF7; assay: Cell cycle arrest in human MCF7 cells assessed as accumulation at G1 phase at 30 uM after 24 hrs by FACS analysis; type: functional; summary of the method: as §4
[60] = test system: MCF7; assay: Cell cycle arrest in human MCF7 cells assessed as accumulation at S phase at 30 uM after 24 hrs by FACS analysis; type: functional; summary of the method: as §4
[61] = test system: MCF7; assay: Cell cycle arrest in human MCF7 cells assessed as accumulation at G2/M phase at 30 uM after 24 hrs by FACS analysis; type: functional; summary of the method: as §4
[62] = test system: MCF7; assay: Induction of apoptosis in human MCF7 cells assessed as decrease in procaspase 7 level at 30 uM after 24 hrs by Western blot analysis; type: functional, cell-based
Summary of the method: (§5)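 MCF-7 breast carcinoma cells were exposed to 30 µM compound for 24 h, with CA-4 as positive control. Cell lysates were then immunoblotted with antibodies to procaspase-7 and cleavage-specific PARP, using β-actin as loading control.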

[63] = test system: MCF7; assay: Induction of apoptosis in human MCF7 cells assessed as […] in PARP cleavage at 30 uM after 24 hrs by Western blot analysis; type: functional, cell-based; summary of the method: as §5

COc1cc(/C=C/C(=O)c2cccc(-n3cc(-c4ccccc4)[nH]c3=O)c2)cc(OC)c1OC
GI50 [1]: 620 nM
GI50 [2]: 500 nM
GI50 [3]: 4030 nM
GI50 [4]: 2300 nM
GI50 [5]: 4120 nM
GI50 [6]: 10800 nM
GI50 [7]: 14600 nM
GI50 [8]: 1430 nM
GI50 [9]: 2020 nM
GI50 [10]: 1400 nM
GI50 [11]: 950 nM
GI50 [12]: 1510 nM
GI50 [13]: 1260 nM
GI50 [14]: 330 nM
GI50 [15]: 1130 nM
GI50 [16]: 660 nM
GI50 [17]: 1370 nM
GI50 [18]: 390 nM
GI50 [19]: 1920 nM
GI50 [20]: 1900 nM
GI50 [21]: 1680 nM
GI50 [22]: 2350 nM
GI50 [23]: 4470 nM
GI50 [24]: 630 nM
GI50 [25]: 2650 nM
GI50 [26]: 1380 nM
GI50 [27]: 1600 nM
GI50 [28]: 1750 nM
GI50 [29]: 1710 nM
GI50 [30]: 2090 nM
GI50 [31]: 3020 nM
GI50 [32]: 1510 nM
GI50 [33]: 3260 nM
GI50 [34]: 1230 nM
GI50 [35]: 1880 nM
GI50 [36]: 1880 nM
GI50 [37]: 1620 nM
GI50 [38]: 1100 nM
GI50 [39]: 3270 nM
GI50 [40]: 310 nM
GI50 [41]: 2170 nM
GI50 [42]: 3410 nM
GI50 [43]: 1930 nM
GI50 [44]: 2190 nM
GI50 [45]: 480 nM
GI50 [46]: 1310 nM
GI50 [47]: 1350 nM
GI50 [48]: 1200 nM
GI50 [49]: 2060 nM
GI50 [50]: 1740 nM
GI50 [51]: 1400 nM
GI50 [52]: 1520 nM
GI50 [53]: 1520 nM
Activity [54]: 8.19%
Activity [55]: 54.85%
Activity [56]: 17.5%
Activity [57]: 19.46%
Activity [58]: 52.34%
Activity [59]: 39.08%
Activity [60]: 5.6%
Activity [61]: 3.02%

COc1ccc(/C=C\c2cc(OC)c(OC)c(OC)c2)cc1O [COMBRETASTATIN A4]
Activity [54]: 9.45%
Activity [55]: 11.79%
Activity [56]: 9.96%
Activity [57]: 68.8%
Activity [58]: 11.64%
Activity [59]: 25.04%
Activity [60]: 39.63%
Activity [61]: 23.69%
Activity [62]: inactive
Activity [63]: inactive
